# AHR activator = activates the human aryl hydrocarbon receptor; P35869; AHR-responsive luciferase reporter cells, luminescence; activation, % at 5 µM; hit rate 2.5% among 320,000; AID 2796; in the data active means activation above about 47%
# m5-HT2A agonist = mouse HTR2A agonism via beta-arrestin recruitment; AID 624169; CHO-K1 mHTR2A beta-arrestin complementation, luminescence; percent of 30 µM serotonin response; activation, % at 7.6 µM; P35363; hit rate 0.66% among 360,000;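 active means activation above a run cutoff, the mean activation of all tested compounds plus 3 SD, cut at about 14% in these data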
# MC4R antag cAMP = antagonists of human melanocortin 4 receptor (MC4R) | P32245 | MC4R-expressing cells, MTII-stimulated cAMP, LANCE TR-FRET | inhibition, % at 6.5 µM | hit rate 0.48% among 360,000;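 active means inhibition above its plate's cutoff, the mean of tested wells on that plate plus 3 SD, cut at about 29% in these data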
#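 system = U2OS cells with stable human MC4R expression | also added = Melanotan II challenge after compound preincubation | dosing = one concentration, 6.5 µM nominal | incubation = compound 30 min, challenge 1 h, detection 1 h | measured by = TR-FRET with Eu-cAMP and labeled anti-cAMP, 671 nm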
# FXN GAA850 act = increases GAA850 frataxin promoter reporter activity; HEK293 lucGAA850 FXN promoter luciferase reporter, 24 h; percent of 10 µM SAHA response; activation, % at 6 µM; hit rate 0.56% among 360,000; AID 540364;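 active means activation above the average of all compounds screened plus 3 SD, cutoff fixed separately per campaign, cut at about 7.5% in these data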
# MC4R barr agon = agonists of human melanocortin 4 receptor (MC4R) beta-arrestin. P32245. U2OS MC4R beta-arrestin complementation, luminescence; percent of melanotan II response, DMSO zero. activation, % at 8.9 µM. hit rate 0.98% among 360,000. AID 540308;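 active means activation above a per-plate cutoff, the mean activation of sample wells on that plate plus 3 SD, cut at about 8% in these data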
# cAMP nonselect = counter-screen for MC4R antagonists: nonselective cAMP signaling inhibitors. shares compounds with MC4R antag cAMP. parental U2OS, forskolin cAMP, LANCE TR-FRET. inhibition, % at 6.5 µM. hit rate 26% among 1,600. AID 602193;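 active means mean inhibition over triplicates above the low-control well mean plus 3 SD, set per campaign, cut at about 13% in these data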;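 further: signal is single emission at 671 nm which falls as cellular cAMP rises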
# MC4R cAMP antag = human MC4R cAMP antagonism confirmation. MC4R-expressing cells, MTII-stimulated cAMP, TR-FRET. inhibition, % at 6.5 µM. shares compounds with MC4R antag cAMP. hit rate 27% among 1,600; in the data active means inhibition above about 29%
# Numbers stand for hits; - = inactive; . = no result given. Hits are enriched below; roughly 4.7% of the tested compounds scored in any of these assays.
SMILES,AHR activator,m5-HT2A agonist,MC4R antag cAMP,FXN GAA850 act,MC4R barr agon,cAMP nonselect,MC4R cAMP antag
Cc1nc2ccc(NC(=O)c3ccc(Cl)c([N+](=O)[O-])c3)cc2s1,-,-,30,-,-,-,-
CCOC(=O)N1CCC(NC(=O)c2cc3c(-c4ccccc4F)nn(C)c3s2)CC1,-,-,-,-,-,.,.
CSc1ccc(CN2CCC2(C)C(=O)Nc2ccc3c(c2)OCO3)cc1 (stereo not given),.,-,-,-,-,.,.
CC(C)CNC(=O)COC(=O)CNC(=O)c1cc(Cl)cc([N+](=O)[O-])c1,-,-,33,-,-,17,32
COc1ccc(NC(=O)[C@@H]2CC=C[C@@H]3CCN(Cc4ccccc4)C(=O)[C@@H]32)cc1,-,-,-,-,-,.,.
N#CC(C#N)=C1C=CC=CN1/C(=C\c1ccco1)C(=O)c1ccccc1,-,-,38,-,-,14,-
Cc1cc(C(=O)COc2cc(F)ccc2[N+](=O)[O-])c(C)n1CC1CCCO1 (stereo not given),-,-,33,-,-,-,-
O=C(COC(=O)c1cc(S(=O)(=O)N2CCCC2)ccc1O)Nc1ccc(S(=O)(=O)N2CCOCC2)cc1,-,-,33,-,-,-,-
CC[N+]1(C)CCC(O)(c2ccc(OC)cc2)C(C(=O)c2ccc(OC)cc2)C1 (stereo not given),.,-,28.7,-,-,17.0,-
CN(c1cccc(NC(=O)c2ccc(N(C)S(=O)(=O)c3ccccc3)cc2)c1)S(C)(=O)=O,-,-,42,-,-,-,-
O=C(NCCc1ccc(Cl)cc1)c1ccc(S(=O)(=O)N2CCCC2)cc1,-,-,-,-,-,.,.
O=C(CNS(=O)(=O)c1ccc2ccccc2c1)OCC(=O)c1ccc(Br)s1,-,-,47,-,-,23,43
Cc1c(NS(=O)(=O)c2cc(C(=O)N(C)Cc3ccccc3)ccc2Cl)c(=O)n(-c2ccccc2)n1C,-,-,-,-,-,.,.
O=C(c1ccc(S(=O)(=O)N2CCCCC2)cc1)N(c1ccccn1)C1CCCCC1,-,-,32,-,-,-,-
COc1ccc(OC)c(NC(=O)C2(C)CCN2CCOc2ccccc2)c1 (stereo not given),.,-,-,-,-,.,.
O=C(Cc1ccccc1)N/N=C/c1cc(Br)cc(Br)c1O,-,-,-,-,-,.,.
COc1ccc(/C=C/C(=O)NC(=S)NNC(=O)Cc2cccs2)cc1,-,-,-,-,-,.,.
CC(C)(C)SC(=O)C[C@@H]1NS(=O)(=O)OC2CCCCC21 (stereo not given in full),-,-,-,-,-,.,.
COc1ccccc1-c1c(C)oc2cc(OCC(=O)OCc3ccccc3)ccc2c1=O,-,-,37,-,-,14,38
COC(=O)C(Cc1ccc(O)cc1)NC(=O)c1ccccc1 (stereo not given),-,-,49,-,-,16,41
C[C@H](CO)N1C[C@H](C)[C@@H](CN(C)C(=O)Nc2ccc(F)cc2)Oc2ncc(-c3ccc(F)cc3)cc2C1=O,.,-,-,-,-,.,.
O=C(NCc1cccs1)C1CCN(S(=O)(=O)c2ccccc2F)CC1,-,-,-,-,-,.,.
COc1ccc(NC2CCCN(C(=O)CCN3CCOCC3)C2)cc1 (stereo not given),-,-,-,-,-,.,.
NNC(=O)CNC(=O)CNS(=O)(=O)c1ccccc1,-,-,29,-,-,-,-
CC(C)(O)C#Cc1ccc(N2C(c3ccsc3)=Cc3ccc(F)cc3C2c2c[nH]c3ccccc23)cc1 (stereo not given),.,-,.,.,.,.,.
O=S(=O)(Cc1ccccc1)NCCc1cccc(Cl)c1,.,-,-,-,-,.,.
C(=C\c1ccccc1)/C=N/N1CCN(Cc2ccccc2)CC1,-,-,29.9,-,-,-,-
Cc1cc(C)nc(NS(=O)(=O)c2ccc(NC(=O)CSc3nc(-c4ccccc4)c(C#N)c(=O)[nH]3)cc2)n1,-,-,36,-,-,17,-
COc1ccc(C(C)=O)cc1Cn1c(=O)cc(C)[nH]c1=O,-,-,30,-,-,-,-

# From PubChem
